Laboratory results taken from ChEMBL document CHEMBL2040734, “Benzothiazoles: search for anticancer agents” (2012).

Assays:
Assay type in all cases: functional
[1] = tested on: ACHN; experiment: Cytotoxicity against human ACHN cells assessed as cell growth at 0.01 uM after 48 hrs by sulforhodamine B assay; conditions: read-out: Activity
How it was run: (§1)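 NCI-60 five-dose screen. Cells were grown in RPMI 1640 with 5% FBS and 2 mM L-glutamine and preincubated 24 h. Compound (DMSO stock) was tested at 0.01, 0.1, 1, 10 and 100 µM for 48 h at 37 °C. Cells were fixed in situ with cold TCA (final 10%) and stained with 0.4% SRB. A515 was read, and percent growth was calculated against time-zero and control plates.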

[2] = Cytotoxicity against human Hs 578T cells assessed as cell growth at 0.01 uM after 48 hrs by sulforhodamine B assay; conditions: read-out: Activity
How it was run: (§2)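 Five-dose NCI panel run at 0.01, 0.1, 1, 10 and 100 µM. Cells were in RPMI 1640 with 5% FBS and 2 mM L-glutamine, seeded at 5000–40,000 cells/well and pre-incubated 24 h. Drug was diluted from a DMSO stock into medium with 50 µg/ml gentamicin. Exposure was 48 h at 37 °C, 5% CO2. Cells were fixed with cold TCA and stained with 0.4% SRB, read at 515 nm. Percent growth came from time-zero, control and test absorbances.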

[3] = tested on: NCI-H23; experiment: Cytotoxicity against human NCI-H23 cells assessed as cell growth at 0.1 uM after 48 hrs by sulforhodamine B assay; conditions: NCI-H23, 48 h, read-out: Activity
[4] = tested on: NCI-H322M; experiment: Cytotoxicity against human NCI-H322M cells assessed as cell growth at 0.1 uM after 48 hrs by sulforhodamine B assay; conditions: read-out: Activity
[5] = tested on: M14; experiment: Cytotoxicity against human M14 cells assessed as cell growth at 0.1 uM after 48 hrs by sulforhodamine B assay; conditions: M14, 48 h, read-out: Activity
[6] = tested on: HCT-116; experiment: Cytotoxicity against human HCT116 cells assessed as cell growth at 100 uM after 48 hrs by sulforhodamine B assay; conditions: HCT-116, 48 h, read-out: Activity; how it was run: as §2
[7] = tested on: SNB-75; experiment: Cytotoxicity against human SNB75 cells assessed as cell growth at 100 uM after 48 hrs by sulforhodamine B assay; conditions: SNB-75, 48 h, read-out: Activity
[8] = tested on: SK-MEL-28; experiment: Cytotoxicity against human SK-MEL-28 cells assessed as cell growth at 100 uM after 48 hrs by sulforhodamine B assay; conditions: SK-MEL-28, 48 h, read-out: Activity
[9] = tested on: OVCAR-5; experiment: Cytotoxicity against human OVCAR5 cells assessed as cell growth at 100 uM after 48 hrs by sulforhodamine B assay; conditions: OVCAR-5, 48 h, read-out: Activity
[10] = tested on: A498; experiment: Cytotoxicity against human A498 cells assessed as cell growth at 100 uM after 48 hrs by sulforhodamine B assay; conditions: A498, 48 h, read-out: Activity; how it was run: as §1
[11] = tested on: MDA-MB-231; experiment: Cytotoxicity against human MDA-MB-231 cells assessed as cell growth at 0.1 uM after 48 hrs by sulforhodamine B assay; conditions: MDA-MB-231, 48 h, read-out: Activity
[12] = tested on: HL-60(TB); experiment: Cytotoxicity against human HL-60(TB) cells assessed as cell growth at 1 uM after 48 hrs by sulforhodamine B assay; conditions: HL-60, 48 h, read-out: Activity
How it was run: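 NCI five-dose screen on the HL-60(TB) leukaemia line, grown in RPMI 1640 with 5% FBS and 2 mM L-glutamine and plated for 24 h before dosing. DMSO stocks were diluted in medium. Cells were exposed 48 h at 37 °C, then settled cells were fixed in 16% TCA (final) and stained with SRB, absorbance 515 nm. Percent growth = (Ti−Tz)/(C−Tz)×100, or (Ti−Tz)/Tz×100 when Ti<Tz.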

[13] = tested on: T47D; experiment: Cytotoxicity against human T47D cells assessed as cell growth at 100 uM after 48 hrs by sulforhodamine B assay; conditions: read-out: Activity
[14] = tested on: HCC 2998; experiment: Cytotoxicity against human HCC2998 cells assessed as cell growth at 1 uM after 48 hrs by sulforhodamine B assay; conditions: HCC 2998, 48 h, read-out: Activity; how it was run: as §2
[15] = tested on: MDA-MB-231; experiment: Cytotoxicity against human MDA-MB-231 cells assessed as cell growth at 1 uM after 48 hrs by sulforhodamine B assay; conditions: MDA-MB-231, 48 h, read-out: Activity
[16] = tested on: IGROV-1; experiment: Cytotoxicity against human IGROV1 cells assessed as cell growth at 10 uM after 48 hrs by sulforhodamine B assay; conditions: IGROV-1, 48 h, read-out: Activity
[17] = tested on: SW-620; experiment: Cytotoxicity against human SW620 cells assessed as cell growth at 10 '-5 M after 48 hrs by sulforhodamine B assay; conditions: SW-620, 48 h, read-out: Activity
[18] = tested on: SNB-75; experiment: Cytotoxicity against human SNB75 cells assessed as cell growth at 10 '-5 M after 48 hrs by sulforhodamine B assay; conditions: SNB-75, 48 h, read-out: Activity
[19] = tested on: 786-0; experiment: Cytotoxicity against human 786-0 cells assessed as cell growth at 10 '-5 M after 48 hrs by sulforhodamine B assay; conditions: 786-0, 48 h, read-out: Activity
How it was run: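 Primary NCI-60 single-dose screen at 10 µM. Cells were grown in RPMI 1640 with 5% FBS and 2 mM L-glutamine and plated 24 h before drug addition. Compound was solubilized in DMSO, then exposed for 48 h at 37 °C under 5% CO2. Cells were TCA-fixed and stained with SRB, and absorbance was read at 515 nm. Growth was expressed relative to time-zero and untreated controls.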

[20] = tested on: MDA-MB-468; experiment: Cytotoxicity against human MDA-MB-468 cells assessed as cell growth at 10 '-5 M after 48 hrs by sulforhodamine B assay; conditions: MDA-MB-468, 48 h, read-out: Activity
[21] = tested on: NCI-H322M; experiment: Growth inhibition of human NCI-H322M cells after 48 hrs by sulforhodamine B assay; conditions: for CC50: read-out: LC50 (the source's name)
How it was run: (§3)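 Adherent NCI-60 lines were grown in RPMI 1640 with 5% FBS and 2 mM L-glutamine, plated at 5000–40,000 cells/well and preincubated 24 h. They were then exposed to five concentrations (0.01–100 µM, from a DMSO stock) for 48 h at 37 °C, 5% CO2. Cells were fixed with cold TCA (10% final, 60 min, 4 °C) and stained with 0.4% SRB. Dye was solubilized in 10 mM Tris base and A515 read. GI50 was derived from time-zero, control and treated absorbances.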

[22] = tested on: U-251; experiment: Growth inhibition of human U251 cells after 48 hrs by sulforhodamine B assay; conditions: U-251, 48 h; how it was run: as §3
[23] = tested on: OVCAR-8; experiment: Growth inhibition of human OVCAR8 cells after 48 hrs by sulforhodamine B assay; conditions: OVCAR-8, 48 h; how it was run: as §3
[24] = tested on: SN12C; experiment: Growth inhibition of human SN12C cells after 48 hrs by sulforhodamine B assay; conditions: for CC50: read-out: LC50 (the source's name); how it was run: as §3
[25] = tested on: UO-31; experiment: Growth inhibition of human UO31 cells after 48 hrs by sulforhodamine B assay; conditions: UO-31, 48 h; for CC50: read-out: LC50 (the source's name); how it was run: as §3
[26] = tested on: HCT-116; experiment: Cytotoxicity against human HCT116 cells assessed as cell growth at 0.01 uM after 48 hrs by sulforhodamine B assay; conditions: HCT-116, 48 h, read-out: Activity; how it was run: as §2

Row | SMILES | growth at 0.01 µM [1] [%] | growth at 0.01 µM [2] [%] | growth at 0.1 µM [3] [%] | growth at 0.1 µM [4] [%] | growth at 0.1 µM [5] [%] | growth at 100 µM [6] [%] | growth at 100 µM [7] [%] | growth at 100 µM [8] [%] | growth at 100 µM [9] [%] | growth at 100 µM [10] [%] | growth at 0.1 µM [11] [%] | growth at 1 µM [12] [%] | growth at 100 µM [13] [%] | growth at 1 µM [14] [%] | growth at 1 µM [15] [%] | growth at 10 µM [16] [%] | growth at 10 µM [17] [%] | growth at 10 µM [18] [%] | growth at 10 µM [19] [%] | growth at 10 µM [20] [%] | other results
1 | Cc1ccc2nc(Nc3c(C)cccc3C)sc2c1 | 97 | 92 | 92 | 105 | 104 | 49 | 32 | 55 | 78 | 60 | 84 | 56 | 46 | 70 | 37 | 42 | 21.6 | -15.5 | 57.8 | 2.04 | GI50 [21]: > 100 µM; TGI [21]: > 100 µM; CC50 [21]: > 100 µM; GI50 [22]: 25.4 µM; LC50 [22]: > 100 µM; TGI [22]: > 100 µM; GI50 [23]: 57.9 µM; TGI [23]: > 100 µM; CC50 ([23]; read-out: LC50 (the source's name)): > 100 µM; TGI [24]: > 100 µM; CC50 [24]: > 100 µM; TGI [25]: > 100 µM; CC50 [25]: > 100 µM; growth at 0.01 µM [26]: 102%
2 | Clc1cccc(Cl)c1Nc1nc2cccc(Cl)c2s1 | 99 | 87 | 83 | 102 | 101 | -73 | 4 | -69 | -96 | -92 | 81 | 63 | -64 | 70 | 17 | -55 | -84.9 | -26.9 | -59.7 | -25.6 | GI50 [21]: 1.46 µM; TGI [21]: 3.01 µM; CC50 [21]: 6.19 µM; GI50 [22]: 1.31 µM; TGI [22]: 2.79 µM; GI50 [23]: 1.15 µM; TGI [23]: 2.83 µM; GI50 [24]: 0.772 µM; TGI [24]: 2.12 µM; CC50 [24]: 4.85 µM; GI50 [25]: 0.161 µM; TGI [25]: 1.67 µM; CC50 [25]: 4.44 µM; growth at 0.01 µM [26]: 104%
